Data as given in ChEMBL document CHEMBL4196145, “Antitumor Activity of Diterpenoids from Jatropha gossypiifolia: Cell Cycle Arrest and Apoptosis-Inducing Activity in RKO Colon Cancer Cells” (J Nat Prod, 2018).
Activity calls are given as the source filed them. No cut-off for these calls is given here.

Key:
RKO [1] = assay: Growth inhibition of human RKO cells after 48 hrs by CCK-8 assay; assay type: functional, cell-based
How it was run: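 CCK-8 (WST-8) was then added for 1 h at 37 °C and optical density read at 450 nm. Survival was expressed relative to untreated control wells and IC50 calculated. Three independent experiments.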

LoVo = assay: Growth inhibition of human LoVo cells after 48 hrs by CCK-8 assay; assay type: functional, cell-based
RKO [2] = assay: Cell cycle arrest in human RKO cells assessed as accumulation at G1 phase at 10.2 uM after 24 hrs by propidium iodide staining based flow cytometry (reference value: 51.13%); assay type: functional
RKO [3] = assay: Cell cycle arrest in human RKO cells assessed as accumulation at G2/M phase at 10.2 uM after 24 hrs by propidium iodide staining based flow cytometry (reference value: 10.97%); assay type: functional
RKO [4] = assay: Cell cycle arrest in human RKO cells assessed as accumulation at S phase at 10.2 uM after 24 hrs by propidium iodide staining based flow cytometry (reference value: 37.89%); assay type: functional
RKO [5] = assay: Cell cycle arrest in human RKO cells assessed as accumulation at G1 phase at 20.4 uM after 24 hrs by propidium iodide staining based flow cytometry (reference value: 51.13%); assay type: functional
RKO [6] = assay: Cell cycle arrest in human RKO cells assessed as accumulation at G2/M phase at 20.4 uM after 24 hrs by propidium iodide staining based flow cytometry (reference value: 10.97%); assay type: functional
RKO [7] = assay: Cell cycle arrest in human RKO cells assessed as accumulation at S phase at 20.4 uM after 24 hrs by propidium iodide staining based flow cytometry (reference value: 37.89%); assay type: functional
RKO [8] = assay: Induction of apoptosis in human RKO cells assessed as viable cells at 10.2 uM after 24 hrs by annexin V-FITC/propidium iodide staining based flow cytometry (reference value: 94.1%); assay type: functional; settings: read-out: Activity
RKO [9] = assay: Induction of apoptosis in human RKO cells assessed as early apoptotic cells at 10.2 uM after 24 hrs by annexin V-FITC/propidium iodide staining based flow cytometry (reference value: 1.98%); assay type: functional
RKO [10] = assay: Induction of apoptosis in human RKO cells assessed as late apoptotic cells at 10.2 uM after 24 hrs by annexin V-FITC/propidium iodide staining based flow cytometry (reference value: 3.91%); assay type: functional
RKO [11] = assay: Induction of apoptosis in human RKO cells assessed as necrotic cells at 10.2 uM after 24 hrs by annexin V-FITC/propidium iodide staining based flow cytometry (reference value: 0.035%); assay type: functional
RKO [12] = assay: Induction of apoptosis in human RKO cells assessed as viable cells at 20.4 uM after 24 hrs by annexin V-FITC/propidium iodide staining based flow cytometry (reference value: 94.1%); assay type: functional; settings: read-out: Activity
RKO [13] = assay: Induction of apoptosis in human RKO cells assessed as early apoptotic cells at 20.4 uM after 24 hrs by annexin V-FITC/propidium iodide staining based flow cytometry (reference value: 1.98%); assay type: functional
RKO [14] = assay: Induction of apoptosis in human RKO cells assessed as late apoptotic cells at 20.4 uM after 24 hrs by annexin V-FITC/propidium iodide staining based flow cytometry (reference value: 3.91%); assay type: functional
RKO [15] = assay: Induction of apoptosis in human RKO cells assessed as necrotic cells at 20.4 uM after 24 hrs by annexin V-FITC/propidium iodide staining based flow cytometry (reference value: 0.035%); assay type: functional

`C=C1CC[C@H]2[C@@H](c3c(C)c(O)c4c(c31)C(=O)[C@H](C)C4)C2(C)C` was tested, and the “growth inhibition (GI)” value (RKO [1]) was “inactive” and the “growth inhibition (GI)” value (LoVo) was “inactive”.
`C=C1CC[C@H]2[C@@H](c3c(C)c(O)c4c(c31)C(=O)[C@@H](C)C4)C2(C)C` was tested, and the “growth inhibition (GI)” value (RKO [1]) was “inactive” and the “growth inhibition (GI)” value (LoVo) was “inactive”.
In the case of `C=C(C)[C@@H]1/C=C/[C@@H](C)C(=O)[C@H]2C[C@@H](C)[C@@H](OC(C)=O)/C2=C/[C@@H](C)C(=O)C1`, the “growth inhibition (GI)” value (RKO [1]) is reported as “inactive” and the “growth inhibition (GI)” value (LoVo) is reported as “inactive”.
For `C/C1=C/C2=C(C[C@@H](C)C2)C(=O)[C@@]2(C)C(=O)CC(C)(C)[C@@H]2CC1=O`, the “growth inhibition (GI)” value (RKO [1]) was “inactive” and the “growth inhibition (GI)” value (LoVo) was “inactive”.
In the case of `C/C1=C/[C@]23O[C@H]2[C@H](C)CC3C(=O)[C@]2(C)C(=O)CC(C)(C)[C@H]2CC1=O` (stereo not given in full), the “growth inhibition (GI)” value (RKO [1]) is reported as “inactive” and the “growth inhibition (GI)” value (LoVo) is reported as “inactive”.
`O=c1[nH]cc(F)c(=O)[nH]1` [FLUOROURACIL] was tested, and the IC50 (RKO [1]) was 10.2 µM, the IC50 (LoVo) was 11.5 µM and the Activity (RKO [2]) was 62.56%. The Activity (RKO [3]) was 21.47%, the Activity (RKO [4]) was 15.97% and the Activity (RKO [5]) was 66.4%. The Activity (RKO [6]) was 21.48%, the Activity (RKO [7]) was 12.12% and the viability at 10.2 µM (RKO [8]) was 69.2%. For the same compound, the Activity (RKO [9]) was 9.75%, the Activity (RKO [10]) was 20.8% and the Activity (RKO [11]) was 0.289%. For the same compound, the viability at 20.4 µM (RKO [12]) was 51.7%, the Activity (RKO [13]) was 11.6% and the Activity (RKO [14]) was 36.7%. The Activity (RKO [15]) was 0.065%.
`CC(=O)O[C@H]1C2=C[C@@H](C)C(=O)[C@H]3[C@H]4[C@@H](C[C@@H](C)[C@]3(O)[C@H]2C[C@H]1C)C4(C)C` was tested, and the “growth inhibition (GI)” value (RKO [1]) was “inactive” and the “growth inhibition (GI)” value (LoVo) was “inactive”.
In the case of `C=C(C)[C@@H]1/C=C/[C@@H](C)C(=O)[C@H]2C[C@@H](C)[C@@H](O)/C2=C/[C@@H](C)C(=O)C1`, the “growth inhibition (GI)” value (RKO [1]) is reported as “inactive” and the “growth inhibition (GI)” value (LoVo) is reported as “inactive”.
